Screens as filed in PubChem BioAssay.
The entries come from a sample that favours hits as a whole.
GASC1 inh – inhibitors of GASC-1 (KDM4C) histone demethylase, primary screen, biochemical, single concentration HTS; Lysine-specific demethylase 4C (Homo sapiens), Q9H3R0; GST-KDM4C 2-372, H3K9me3 peptide, LANCE TR-FRET; inhibition, % at 12.5 µM; actives 0.15% (n = 96,000); AID 720574, 2013;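 active = mean replicate inhibition above about 25%, with at least 55% of replicates also reaching it, limit read from the data, passing the limit was not always enough; inconclusive = only one of those two conditions met; inactive = neither condition met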
Target sequence (Q9H3R0 2-372 limits assumed): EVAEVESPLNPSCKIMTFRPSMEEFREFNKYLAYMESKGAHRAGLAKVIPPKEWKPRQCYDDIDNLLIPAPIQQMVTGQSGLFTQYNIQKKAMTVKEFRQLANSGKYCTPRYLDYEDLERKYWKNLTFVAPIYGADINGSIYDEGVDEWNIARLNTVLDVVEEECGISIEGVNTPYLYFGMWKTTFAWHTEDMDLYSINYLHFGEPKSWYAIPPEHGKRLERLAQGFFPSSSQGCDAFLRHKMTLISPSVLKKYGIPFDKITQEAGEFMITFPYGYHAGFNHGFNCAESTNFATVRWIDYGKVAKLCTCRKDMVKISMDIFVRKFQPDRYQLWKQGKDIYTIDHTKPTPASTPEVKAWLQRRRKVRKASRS
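Test system: N-terminal GST-fused human GASC-1 (KDM4C) fragment, residues 2-372; quantity: GASC-1 enzyme at 10 nM final in reaction; dosing: single dose; schedule: 30 min demethylation and 1 h detection at room temperature; signal: LANCE TR-FRET, excitation 340 nm, emissions 618 and 671 nm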
IDH1 R132H inh – inhibitors of IDH1 R132H reductase, primary screen, biochemical, plate reader, single point. diaphorase/resazurin fluorescence, 60 min. inhibition, % at 10 µM. actives 0.18% (n = 70,000). AID 624101, 2012; in the data active = inhibition above about 34%; inconclusive = no clear call, values can overlap the other calls; inactive = below about 11%;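 also: 0% = DMSO and 100% = no enzyme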
T cruzi growth-1 – T. cruzi intracellular proliferation inhibitors, primary screen, cell-based, beta-gal Tulahuen parasites, NIH3T3 host, luminescence | actives 5.9% (n = 77,000) | inhibition, % at 8.34 µM | T. cruzi beta-gal in NIH3T3, GalScreen luminescence, 90 h;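 active = mean inhibition above about 93%, with at least 55% of replicates each passing it, limit read from the data, passing the limit was not always enough; inconclusive = only one of those two conditions holds; inactive = neither condition holds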
T cruzi growth-2 – T. cruzi intracellular proliferation inhibitors, confirmation, cell-based, NIH3T3 host, beta-gal parasite, luminescence, cherry-pick; shares compounds with T cruzi growth-1; T. cruzi beta-gal in NIH3T3, GalScreen luminescence, 90 h; inhibition, % at 8.35 µM; actives 72% (n = 5,600); AID 651739, 2012;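 active = mean replicate inhibition above about 95% and at least 55% of replicates individually reaching it, limit read from the data; inconclusive = only one of the two criteria is met; inactive = neither criterion is met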
T cruzi growth-3 – inhibitors of intracellular T. cruzi replication, confirmation, NIH3T3 host cells, beta-gal parasites, cherry-pick, set 2. shares compounds with T cruzi growth-1. T. cruzi beta-gal in NIH3T3, GalScreen luminescence, 90 h. inhibition, % at 2.09 µM. actives 21% (n = 5,600). AID 651740, 2012;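 active = mean inhibition above about 95%, with at least 55% of replicates also reaching it, limit read from the data; inconclusive = meets just one of the two conditions; inactive = meets neither condition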;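 also: plate controls were neutral control median for no effect and positive control median for full effect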
3T3 cytotox – cytotoxicity in mouse NIH/3T3 fibroblasts, confirmation, cytotoxicity control for T. cruzi proliferation inhibitor project, cell-based, cherry-pick, single point | shares compounds with T cruzi growth-1 | NIH/3T3 viability, CellTiter-Glo ATP luminescence, 90 h | cytotoxicity (signal decrease), % at 8.35 µM | actives 14% (n = 5,600);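 active = mean signal decrease across replicates above about 35% based on untreated-well scatter, with enough replicates individually passing, limit read from the data; inconclusive = no rule stated though some were filed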;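 also: 0% = median of neutral control wells and 100% = median of positive control wells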
NIH3T3 tox 2 – NIH/3T3 fibroblast cytotoxicity, confirmation, cytotoxicity control, cell-based, cherry-pick, single point, set 2. actives 56% (n = 5,600). NIH/3T3 viability, CellTiter-Glo ATP luminescence, 90 h. AID 651744, 2012. inhibition, % at 24.9 µM. shares compounds with T cruzi growth-1;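 active = mean loss of cell viability signal at or above a set limit, and enough replicates individually reaching it; inconclusive = meets only the mean limit or only the replicate share; inactive = meets neither condition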;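 also: 0% = median of neutral control wells and 100% = median of positive control wells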
The depositor's hits bear a star; ? = inconclusive; · = no result given.

SMILES	GASC1 inh	IDH1 R132H inh	T cruzi growth-1	T cruzi growth-2	T cruzi growth-3	3T3 cytotox	NIH3T3 tox 2
C[C@@H]1CN([C@H](C)CO)C(=O)c2cc(NS(=O)(=O)c3ccc(F)cc3)ccc2O[C@H]1CN(C)Cc1ccc(-c2ccccc2)cc1	4	-3	106	·	·	·	·
Cc1ccc(NC(=O)CCN2C(=O)c3ccccc3C2=O)cc1[N+](=O)[O-]	·	0	·	·	·	·	·
O=C(Nc1ccc(F)cc1)N1CCCCN2[C@H](CO)[C@@H](c3ccc(C#Cc4ccccn4)cc3)[C@H]2C1	0	·	93	·	·	·	·
CC(C)(O)C#Cc1ccc([C@@H]2[C@@H](CO)N3CCCCN(C(=O)c4cccc(F)c4)C[C@@H]23)cc1	-1	·	113*	52	14	-8	8
COc1cccc(-c2ccc([C@@H]3[C@H](CO)N4CCCCN(CC5CCOCC5)C[C@@H]34)cc2)c1	·	·	50	·	·	·	·
C[C@@H]1CN([C@@H](C)CO)C(=O)c2cc(NS(=O)(=O)c3ccc(Cl)cc3)ccc2O[C@@H]1CN(C)S(=O)(=O)c1ccc(Cl)cc1	0	0	?	113*	42	28	65*
C[C@H](CO)N1C[C@H](C)[C@H](CN(C)S(=O)(=O)c2ccc(Cl)cc2)Oc2ccc(NS(=O)(=O)c3ccc(F)cc3)cc2C1=O	-2	0	?	98*	45	40*	?
OC[C@@H]1[C@@H](c2ccc(-c3ccc(F)cc3)cc2)[C@H]2CN(Cc3ccncc3)CCCCN12	3	·	77	·	·	·	·
O=C(O)Cn1cc(C(=O)C2CCCCC2)c2ccccc21	·	1	·	·	·	·	·
COc1ccc(NC(=O)Nc2ccc3c(c2)CC(=O)N([C@H](C)CO)C[C@@H](C)[C@@H](CN(C)CC2CC2)O3)cc1	0	-1	28	·	·	·	·
Cc1ccc(-c2ccc([C@H]3[C@@H](CO)N4CCCCN(C(=O)Nc5cccc(F)c5)C[C@@H]34)cc2)cc1	1	·	94	·	·	·	·
Cc1cccc(NC(c2ccc([N+](=O)[O-])cc2)c2ccc3ccc(C)nc3c2O)n1 (stereo unspecified)	·	0	·	·	·	·	·
COc1ccc(-n2c(SCC(=O)Nc3ccc(C)c(C)c3)nnc2-c2ccccc2)cc1	·	0	·	·	·	·	·
N#C[C@H]1[C@@H](c2ccc(C3=CCCCC3)cc2)[C@H](CO)N1C(=O)NC1CCCCC1	2	·	100*	105*	83	41*	54*
C[C@@H]1CN([C@H](C)CO)S(=O)(=O)c2ccc(C3=CCCCC3)cc2O[C@@H]1CN(C)CC1CC1	-1	0	67	·	·	·	·
Cc1nnc(SCC(=O)Nc2ccc(Cl)c(C)c2)s1	·	0	·	·	·	·	·
O=C(C1CCCC1)N1CCCCN2[C@H](CO)[C@@H](c3ccc(C#CC4(O)CCCC4)cc3)[C@@H]2C1	·	·	-23	·	·	·	·
C/C=C/c1ccc2c(c1)O[C@@H](CN(C)Cc1ccc(F)cc1)[C@@H](C)CN([C@@H](C)CO)S2(=O)=O	0	-2	91	·	·	·	·
C[C@H](CO)N1C[C@H](C)[C@@H](CN(C)S(=O)(=O)c2ccc(F)cc2)OCCCC[C@H](C)Oc2ccc(NC(=O)C3CCCCC3)cc2C1=O	0	-2	66	·	·	·	·
CC(C)CC#Cc1ccc2c(c1)O[C@@H](CN(C)C(=O)CC1CC1)[C@@H](C)CN([C@@H](C)CO)S2(=O)=O	-1	-1	·	·	·	·	·
CC(C)CC#Cc1ccc2c(c1)O[C@H](CN(C)C(=O)Nc1ccccc1F)[C@@H](C)CN([C@H](C)CO)S2(=O)=O	2	0	92*	107*	39	11	68*
COc1ccc(N(CC(=O)Nc2ccc(F)c(F)c2)S(C)(=O)=O)cc1Cl	·	1	·	·	·	·	·
C[C@@H]1CN([C@@H](C)CO)C(=O)c2cc(C#Cc3ccccc3F)cnc2O[C@@H]1CN(C)S(=O)(=O)c1ccccc1F	-5	-3	98*	95*	80	56*	61*
CCOC(=O)c1cc(NC(=O)CSc2nnc(C)s2)ccc1Cl	·	0	·	·	·	·	·
